From ChEMBL document CHEMBL3102821, “Lignans from the aerial parts of Saururus chinensis: isolation, structural characterization, and their effects on platelet aggregation” (J Nat Prod, 2014)
The source made the active and inactive calls. The calls are words filed in the database; no cut-off is given here.

How the values were obtained:
Platelet [1] = experiment: Prothrombotic activity in New Zealand white rabbit platelets assessed as increase in platelet aggregation at 100 uM by spectrophotometry; type: functional, Oryctolagus cuniculus
Procedure, shortened: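 Washed rabbit platelets are prepared the same way: 2.5 × 10^8/mL in Tyrode's with 1 mM Ca2+, stirred at 900 rpm at 37 °C, DMSO fixed at 0.5% final. Compound is added alone, with no agonist. Aggregation is read turbidimetrically as light transmission, with suspension set as 0% and buffer as 100%. The result is reported as % increase in aggregation.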

[2] = Antiplatelet activity against New Zealand white rabbit platelets assessed as inhibition of ADP-induced platelet aggregation preincubated for 2 mins before challenge […] by spectrophotometry; type: functional, cell-based; details: Oryctolagus cuniculus
Procedure, shortened: (§1)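 Resuspended in Tyrode's with 1 mM Ca2+ at 2.5 × 10^8/mL, stirred at 900 rpm. Sample in DMSO (0.5% final) for 2 min at 37 °C, then ADP 20 μM, AA 100 μM or PAF 10 nM. Read-out: maximal turbidimetric light-transmission rise within 4 min. Inhibition is calculated against vehicle.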

[3] = Antiplatelet activity against New Zealand white rabbit platelets assessed as inhibition of PAF-induced platelet aggregation preincubated at 100 uM for 2 mins before challenge […] by spectrophotometry; type: functional; details: Oryctolagus cuniculus; procedure, shortened: as §1
[4] = (§2) Antiplatelet activity against New Zealand white rabbit platelets assessed as inhibition of ADP-induced platelet aggregation preincubated at 100 uM for 2 mins before challenge […] by spectrophotometry; type: functional; details: Oryctolagus cuniculus; procedure, shortened: as §1
[5] = Antiplatelet activity against New Zealand white rabbit platelets assessed as inhibition of arachidonic acid-induced platelet aggregation preincubated at 100 uM for 2 mins before challenge […] by spectrophotometry; type: functional; details: Oryctolagus cuniculus; procedure, shortened: as §1
[6] = Antiplatelet activity against New Zealand white rabbit platelets assessed as inhibition of arachidonic acid-induced platelet aggregation preincubated for 2 mins before challenge […] by spectrophotometry; type: functional, cell-based; details: Oryctolagus cuniculus
Procedure, shortened: as §1, with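 “Washed rabbit platelets: PRP made with 5 mM EDTA (final), then washed in Ca2+-free Tyrode's with 0.35% BSA, heparin and apyrase at 37 °C for 20 min. Resuspended” for “Resuspended”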

[7] = Antiplatelet activity against New Zealand white rabbit platelets assessed as inhibition of PAF-induced platelet aggregation preincubated for 2 mins before challenge […] by spectrophotometry; type: functional, cell-based; details: Oryctolagus cuniculus
Procedure, shortened: as §1, with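 “Washed rabbit platelets: PRP made with 5 mM EDTA (final), then washed in Ca2+-free Tyrode's with 0.35% BSA, heparin and apyrase at 37 °C for 20 min. Resuspended” for “Resuspended”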

Platelet [8] = experiment: as §2; type: functional; details: Oryctolagus cuniculus; procedure, shortened: as §1
cells = details: Oryctolagus cuniculus, New Zealand white, Platelet, read-out: INH
[9] = Antiplatelet activity against New Zealand white rabbit platelets assessed as inhibition of PAF-induced platelet aggregation preincubated at 10 uM for 2 mins before challenge […] by spectrophotometry; type: functional; details: Oryctolagus cuniculus
Procedure, shortened: as §1, with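 “Washed rabbit platelets: PRP made with 5 mM EDTA (final), then washed in Ca2+-free Tyrode's with 0.35% BSA, heparin and apyrase at 37 °C for 20 min. Resuspended” for “Resuspended”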

Row | SMILES | IC50 [2] | inhibition at 100 µM [3] | inhibition at 100 µM [4] | inhibition at 100 µM [5] | further results
1 | C/C=C/c1cc(OC)c2c(c1)[C@H](C)[C@@H](c1ccc(O)c(OC)c1)O2 [LICARIN A] | – | – | – | – | Activity (Platelet [1]): 66.8%
2 | C[C@H](Cc1cc2c(cc1O)OCO2)[C@@H](C)Cc1cc2c(cc1O)OCO2 | – | – | – | – | Activity (Platelet [1]): 49.5%
3 | C=CCc1cc(OC)c(O[C@H](C)[C@H](OC(C)=O)c2cc(OC)c(OC)c(OC)c2)c(OC)c1 | 28.1 µM | 68.1% | 84.7% | 93.5% | IC50 [6]: 60.3 µM; IC50 [7]: 79.4 µM
4 | CC(=O)Oc1ccccc1C(=O)O [ASPIRIN] | – | – | – | 99.7% | –
5 | C[C@@H]1O[C@@H](Oc2c(-c3ccc(O)c(O)c3)oc3cc(O)cc(O)c3c2=O)[C@H](O)[C@H](O)[C@H]1O [QUERCITRIN] | – | 6.8% | 83.1% | 21.8% | –
6 | COc1ccc([C@H]2O[C@@H](c3cc(OC)c4c(c3)OCO4)[C@H](C)[C@@H]2C)cc1OC (relative stereo) | 56 µM | 98.9% | 75.6% | 80.3% | IC50 [6]: 85 µM; IC50 [7]: 37.2 µM
7 | C[C@@H]1[C@@H](c2ccc3c(c2)OCO3)c2c(c(O)cc3c2OCO3)C[C@H]1C | 40.3 µM | 0.6% | 84% | 83.7% | IC50 [6]: 71.4 µM
8 | COc1cc(C[C@@H](C)[C@H](C)Cc2ccc(O)c(OC)c2)ccc1O [(-)-DIHYDROGUAIARETICACID] | – | – | – | – | Activity (Platelet [1]): 76.4%
9 | COc1ccc([C@@H]2O[C@H](c3cc(OC)c4c(c3)OCO4)[C@@H](C)[C@@H]2C)cc1OC (relative stereo) | – | 42% | 19.1% | 54.4% | –
10 | COc1cc(O)c(C[C@H](C)[C@H](C)Cc2cc3c(cc2O)OCO3)cc1OC (relative stereo) | – | 7% | 71.5% | 73% | –
11 | CC(Cc1cc2c(cc1O)OCO2)C(C)C(=O)c1ccc2c(c1)OCO2 (stereo unspecified) [SAUCERNEOL G] | 34.6 µM | 3.9% | 90.9% | 94.1% | IC50 [6]: 25.9 µM
12 | COc1ccc([C@H]2O[C@@H](c3ccc(OC)c(OC)c3)[C@@H](C)[C@H]2C)cc1OC | – | 94.4% | 51.8% | 19.4% | IC50 [7]: 9.1 µM
13 | COc1cc(OC)c(C[C@H](C)[C@H](C)Cc2cc3c(cc2O)OCO3)cc1O (relative stereo) | 30 µM | 26.7% | 85.2% | 96.8% | IC50 [6]: 29.4 µM
14 | COC1=CC(=O)C(C[C@H](C)[C@H](C)Cc2cc3c(cc2O)OCO3)=CC1=O (relative stereo) | 9.8 µM | 92% | 90.4% | 98.7% | IC50 [6]: 14 µM; IC50 [7]: 61.7 µM
15 | C[C@@H]1[C@H]2c3cc4c(cc3O[C@@]35OCOC3=CC(=O)[C@H](C[C@H]1C)[C@@H]25)OCO4 [SAUCHINONE] | – | 11.8% | – | 10.7% | inhibition (Platelet [8]): inactive
16 | COc1cc(C[C@H](C)[C@H](C)Cc2cc3c(cc2O)OCO3)ccc1O (relative stereo) | – | – | – | – | Activity (Platelet [1]): 66.1%
17 | COc1cc(C[C@H](C)[C@H](C)Cc2cc3c(cc2O)OCO3)c(O)cc1O (relative stereo) | – | 11.7% | 68.2% | 90.9% | –
18 | C/C=C/c1cc(OC)c2c(c1)[C@H](C)[C@@H](c1ccc3c(c1)OCO3)O2 [(-)-LICARIN B] | 50.6 µM | 5.3% | 86.7% | 42.5% | –
19 | COC(=O)[C@H](c1ccccc1Cl)N1CCc2sccc2C1 [CLOPIDOGREL] | – | – | – | – | inhibition at 30 µM (cells): 80.2%
20 | C[C@@H]1[C@H]2c3cc4c(cc3O[C@@]35OCOC3=CC(=O)[C@H](C[C@H]1C)[C@H]25)OCO4 [SAUCHINONE A] | – | 23.6% | 48.2% | 28.2% | –
21 | CCCCCCCCCCCCCCCCCCNC(=O)OCC(COP(=O)([O-])OCC[n+]1ccsc1)OC (stereo unspecified) | – | – | – | – | inhibition at 10 µM [9]: 94.8%
